Source: ChEMBL document CHEMBL1126896, “Preparation and anti-HIV activity of O-acylated heparin and dermatan sulfate derivatives with low anticoagulant effect” (J Med Chem, 1993)

Legend:
HuT78 [1] = assay: Giant-cell formation between persistently HIV-1 infected HUT-78 cells and uninfected MOLT-4 cells; assay type: functional, cell-based
Outline: (§1)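 MOLT-4 cells were co-cultured with an equal number of HUT-78 cells persistently infected with HIV-1 IIIB or HIV-2 ROD, with varying compound concentrations. Syncytia were counted by flow cytofluorography after 24 h. EC50 is the concentration giving 50% protection against giant-cell formation.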

HuT78 [2] = assay: Giant-cell formation between persistently HIV-2 infected HUT-78 cells and uninfected MOLT-4 cells; assay type: functional, cell-based; outline: as §1
[3] = In vitro anticoagulant activity determined by clotting test of activated partial thromboplastin time (APTT) on a pool of human plasma; assay type: functional
Outline: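 Activated partial thromboplastin time clotting test on pooled human plasma, run on an automatic coagulometer. Activities were calculated according to the European Pharmacopoeia.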

MT4 [4] = assay: Effective concentration to achieve 50% protection of MT-4 cells against the cytopathic effect of HIV-1; assay type: functional, cell-based
MT4 [5] = assay: Effective concentration to achieve 50% protection of MT-4 cells against the cytopathic effect of HIV-2; assay type: functional, cell-based
MT4 [6] = assay: Selectivity index for CC50 (cytotoxic concentration based on the reduction of the viability of mock-infected MT-4 cells) to that of EC50 against HIV-1; assay type: functional
Outline: (§2)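 MT-4 cells at 3 × 10^5 cells/mL were infected with HIV-1 IIIB or HIV-2 ROD at 100 CCID50/mL, or mock-infected, alongside serial compound dilutions. Viability was read by MTT after 5 days at 37 °C. CC50 comes from mock-infected cells and EC50 from protection against cytopathicity. Index = CC50/EC50.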

MT4 [7] = assay: Selectivity index for CC50 (cytotoxic concentration based on reduction of viability of mock-infected MT-4 cells) to that of EC50 against HIV-2; assay type: functional; outline: as §2
[8] = Homo sapiens, HuT78, read-out: EC50
[9] = Homo sapiens, MT4, read-out: EC50

Row | SMILES | EC50 (HuT78 [1]; [8]) | EC50 (HuT78 [2]; [8]) | APTT [3] | EC50 (MT4 [4]; [9]) | EC50 (MT4 [5]; [9]) | Selectivity index (MT4 [6]) | Selectivity index (MT4 [7]) | EC50 (HuT78 [1]; hut78) | EC50 (HuT78 [2]; hut78) | EC50 (MT4 [4]; mt4) | EC50 (MT4 [5]; mt4)
1 | CCCCOC(=O)/C=C(\COC(=O)CCC)OC1OC(COS(=O)(=O)[O-])C(OC2OC(C(=O)OCCCC)C(OC3OC(COS(=O)(=O)[O-])C(OC4OC(C(=O)OCCCC)C(OC5OC(COS(=O)(=O)[O-])C(O)C(OC(=O)CCC)C5NS(=O)(=O)[O-])C(OC(=O)CCC)C4OS(=O)(=O)[O-])C(OC(=O)CCC)C3NS(=O)(=O)[O-])C(OC(=O)CCC)C2OS(=O)(=O)[O-])C(OC(=O)CCC)C1NS(=O)(=O)[O-].[Na+].[Na+].[Na+].[Na+].[Na+].[Na+].[Na+].[Na+] (centres undefined) | 4 µg/mL | 4 µg/mL | 5 IU mg-1 | 0.28 µg/mL | 0.27 µg/mL | >1785 | >1850 | – | – | – | –
2 | CCCCOC(=O)/C=C(\CO)OC1OC(COS(=O)(=O)[O-])C(OC2OC(C(=O)OCCCC)C(OC3OC(COS(=O)(=O)[O-])C(OC4OC(C(=O)OCCCC)C(OC5OC(COS(=O)(=O)[O-])C(O)C(O)C5NC(C)=O)C(O)C4OS(=O)(=O)[O-])C(O)C3NC(C)=O)C(O)C2OS(=O)(=O)[O-])C(O)C1NC(C)=O.[Na+].[Na+].[Na+].[Na+].[Na+] (centres undefined) | 100 µg/mL | 20 µg/mL | 1.2 IU mg-1 | 6.5 µg/mL | 2.5 µg/mL | >77 | >200 | – | – | – | –
3 | CCCCCC(=O)OC/C(=C\C(=O)[O-])OC1OC(COS(=O)(=O)[O-])C(OC2OC(C(=O)[O-])C(OC3OC(COS(=O)(=O)[O-])C(OC4OC(C(=O)[O-])C(OC5OC(CS(=O)(=O)[O-])C(O)C(OC(=O)CCCCC)C5NS(=O)(=O)[O-])C(OC(=O)CCCCC)C4OS(=O)(=O)[O-])C(OC(=O)CCCCC)C3NS(=O)(=O)[O-])C(OC(=O)CCCCC)C2OS(=O)(=O)[O-])C(OC(=O)CCCCC)C1NS(=O)(=O)[O-].[Na+].[Na+].[Na+].[Na+].[Na+].[Na+].[Na+].[Na+].[Na+].[Na+].[Na+] (stereo in doubt; 3h) | – | – | 6 IU mg-1 | – | – | >5000 | >1250 | 3 µg/mL | 50 µg/mL | 0.1 µg/mL | 0.4 µg/mL
4 | CCCC(=O)OC/C(=C\C(=O)[O-])OC1OC(COS(=O)(=O)[O-])C(OC2OC(C(=O)[O-])C(OC3OC(COS(=O)(=O)[O-])C(OC4OC(C(=O)[O-])C(OC5OC(COS(=O)(=O)[O-])C(O)C(OC(=O)CCC)C5NC(C)=O)C(OC(=O)CCC)C4OS(=O)(=O)[O-])C(OC(=O)CCC)C3NC(C)=O)C(OC(=O)CCC)C2OS(=O)(=O)[O-])C(OC(=O)CCC)C1NC(C)=O.[Na+].[Na+].[Na+].[Na+].[Na+].[Na+].[Na+].[Na+] (centres undefined) | 15 µg/mL | 20 µg/mL | 6 IU mg-1 | 0.5 µg/mL | 1.2 µg/mL | >1000 | >417 | – | – | – | –
5 | O=C([O-])/C=C(\CO)OC1OC(COS(=O)(=O)[O-])C(OC2OC(C(=O)[O-])C(OC3OC(COS(=O)(=O)[O-])C(OC4OC(C(=O)[O-])C(OC5OC(COS(=O)(=O)[O-])C(O)C(O)C5NS(=O)(=O)[O-])C(O)C4OS(=O)(=O)[O-])C(O)C3NS(=O)(=O)[O-])C(O)C2OS(=O)(=O)[O-])C(O)C1NS(=O)(=O)[O-].[Na+].[Na+].[Na+].[Na+].[Na+].[Na+].[Na+].[Na+].[Na+].[Na+].[Na+] (stereo in doubt; 3a) | – | > 200 µg/mL | 5 IU mg-1 | – | – | >961 | 318 | > 200 µg/mL | – | 0.52 µg/mL | 77 µg/mL
6 | C=CCOC(=O)/C=C(\CO)OC1OC(COS(=O)(=O)[O-])C(OC2OC(C(=O)OCC=C)C(OC3OC(COS(=O)(=O)[O-])C(OC4OC(C(=O)OCC=C)C(OC5OC(COS(=O)(=O)[O-])C(O)C(O)C5NS(=O)(=O)[O-])C(O)C4OS(=O)(=O)[O-])C(O)C3NS(=O)(=O)[O-])C(O)C2OS(=O)(=O)[O-])C(O)C1NS(=O)(=O)[O-].[Na+].[Na+].[Na+].[Na+].[Na+].[Na+].[Na+].[Na+] (centres undefined) | 100 µg/mL | 3 µg/mL | 2 IU mg-1 | 0.2 µg/mL | 1 µg/mL | >2500 | >500 | – | – | – | –
7 | CC(=O)NC1C(OC2C(C(=O)[O-])OC(OC3C(COS(=O)(=O)[O-])OC(OC4C(C(=O)[O-])OC(OC5C(COS(=O)(=O)[O-])OC(O/C(=C/C(=O)[O-])CO)C(NC(C)=O)C5O)C(OS(=O)(=O)[O-])C4O)C(NC(C)=O)C3O)C(OS(=O)(=O)[O-])C2O)OC(COS(=O)(=O)[O-])C(O)C1O.[Na+].[Na+].[Na+].[Na+].[Na+].[Na+].[Na+].[Na+] (centres undefined) | 500 µg/mL | 60 µg/mL | 2.4 IU mg-1 | 4.1 µg/mL | 2.7 µg/mL | >122 | >185 | – | – | – | –
8 | C=CCCOC(=O)/C=C(\CO)OC1OC(COS(=O)(=O)[O-])C(OC2OC(C(=O)OCCC=C)C(OC3OC(COS(=O)(=O)[O-])C(OC4OC(C(=O)OCCC=C)C(OC5OC(COS(=O)(=O)[O-])C(O)C(O)C5NS(=O)(=O)[O-])C(O)C4OS(=O)(=O)[O-])C(O)C3NS(=O)(=O)[O-])C(O)C2OS(=O)(=O)[O-])C(O)C1NS(=O)(=O)[O-].[Na+].[Na+].[Na+].[Na+].[Na+].[Na+].[Na+].[Na+] (centres undefined) | 90 µg/mL | 2 µg/mL | 3 IU mg-1 | 0.6 µg/mL | 2.4 µg/mL | >833 | >208 | – | – | – | –
9 | CCCCCCCCOC(=O)/C=C(\CO)OC1OC(COS(=O)(=O)[O-])C(OC2OC(C(=O)OCCCCCCCC)C(OC3OC(COS(=O)(=O)[O-])C(OC4OC(C(=O)OCCCCCCCC)C(OC5OC(COS(=O)(=O)[O-])C(O)C(O)C5NS(=O)(=O)[O-])C(O)C4OS(=O)(=O)[O-])C(O)C3NS(=O)(=O)[O-])C(O)C2OS(=O)(=O)[O-])C(O)C1NS(=O)(=O)[O-].[Na+].[Na+].[Na+].[Na+].[Na+].[Na+].[Na+].[Na+] (stereo in doubt; 7f) | 4 µg/mL | 18 µg/mL | 3 IU mg-1 | 0.7 µg/mL | – | >714 | >454 | – | – | – | 1.1 µg/mL
10 | CCCCCCCCOC(=O)/C=C(\CO)OC1OC(COS(=O)(=O)[O-])C(OC2OC(C(=O)OCCCCCCCC)C(OC3OC(COS(=O)(=O)[O-])C(OC4OC(C(=O)OCCCCCCCC)C(OC5OC(COS(=O)(=O)[O-])C(O)C(O)C5NS(=O)(=O)[O-])C(O)C4OS(=O)(=O)[O-])C(O)C3NS(=O)(=O)[O-])C(O)C2OS(=O)(=O)[O-])C(O)C1NS(=O)(=O)[O-].[Na+].[Na+].[Na+].[Na+].[Na+].[Na+].[Na+].[Na+] (stereo in doubt; 7g) | – | – | 6 IU mg-1 | – | – | >833 | >1000 | 4 µg/mL | 20 µg/mL | 0.59 µg/mL | 0.5 µg/mL
11 | COc1ccc(COC(=O)/C=C(\CO)OC2OC(COS(=O)(=O)[O-])C(OC3OC(C(=O)OCc4ccc(OC)cc4)C(OC4OC(COS(=O)(=O)[O-])C(OC5OC(C(=O)OCc6ccc(OC)cc6)C(OC6OC(COS(=O)(=O)[O-])C(O)C(O)C6NS(=O)(=O)[O-])C(O)C5OS(=O)(=O)[O-])C(O)C4NS(=O)(=O)[O-])C(O)C3OS(=O)(=O)[O-])C(O)C2NS(=O)(=O)[O-])cc1.[Na+].[Na+].[Na+].[Na+].[Na+].[Na+].[Na+].[Na+] (centres undefined) | > 100 µg/mL | > 100 µg/mL | 4 IU mg-1 | 0.1 µg/mL | 4.3 µg/mL | >5000 | >119 | – | – | – | –
12 | C/C=C\COC(=O)/C=C(\CO)OC1OC(COS(=O)(=O)[O-])C(OC2OC(C(=O)OC/C=C/C)C(OC3OC(COS(=O)(=O)[O-])C(OC4OC(C(=O)OC/C=C/C)C(OC5OC(COS(=O)(=O)[O-])C(O)C(O)C5NS(=O)(=O)[O-])C(O)C4OS(=O)(=O)[O-])C(O)C3NS(=O)(=O)[O-])C(O)C2OS(=O)(=O)[O-])C(O)C1NS(=O)(=O)[O-].[Na+].[Na+].[Na+].[Na+].[Na+].[Na+].[Na+].[Na+] (centres undefined) | 10 µg/mL | 1 µg/mL | 3 IU mg-1 | 0.1 µg/mL | 1.3 µg/mL | >5000 | >384 | – | – | – | –
